Drawing on ChEMBL document CHEMBL1143797, “Synthesis, characterization and in vitro biological studies of novel cyano derivatives of N-alkyl and N-aryl piperazine” (2007), this text covers MIC, zone of inhibition and Activity for seven molecules.

The test system of test [1] is Staphylococcus epidermidis. The test is described as follows: Antibacterial activity against Staphylococcus epidermidis MTCCB 1824 after 18-20 hrs by broth dilution method. It counts as functional. The essentials: (§1)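 MIC was found by microbroth dilution in Mueller-Hinton broth with serial two-fold compound dilutions. The inoculum came from a 4–6 h broth culture adjusted to 0.5 McFarland, then diluted in broth to a final 3 × 10⁶ cfu/ml.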

The subject of test [2] is Escherichia coli. The test is described as follows: Antibacterial activity against Escherichia coli MTCCB 1652 at 30 ug/disc after 48 hrs by disc diffusion method. It counts as functional. As to conditions: read-out: IZ. The essentials:
(§2)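 Compound-impregnated discs were placed on agar plates pre-inoculated with the bacterial strain and incubated at 37 °C. Zones of inhibition around the discs were read at 48 h. Gentamicin served as the standard control, alongside a solvent-only (DMSO) disc.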

The test system of test [3] is Escherichia coli. The test is described as follows: Antibacterial activity against Escherichia coli MTCCB 1652 after 18-20 hrs by broth dilution method. The class given is functional. Put shortly: as §1
In test [4] the test system is Staphylococcus aureus. The test is described as follows: Antibacterial activity against Staphylococcus aureus MTCCB 737 after 18-20 hrs by broth dilution method. The class given is functional. Put shortly: as §1
(In broth dilution the organism is exposed to a series of concentrations in liquid medium.)

For test [5], the system named is Pseudomonas aeruginosa. The test is described as follows: Antibacterial activity against Pseudomonas aeruginosa MTCCB 741 at 30 ug/disc after 48 hrs by disc diffusion method. The class given is functional. Particulars: for zone of inhibition at 30 µg/disc: read-out: IZ. The essentials:
as §2
Background: A growth-free zone around the sample is the usual read-out of agar diffusion tests.

Test [6] has as its system Staphylococcus aureus. The test is described as follows: Antibacterial activity against Staphylococcus aureus MTCCB 737 at 30 ug/disc after 48 hrs by disc diffusion method. It counts as functional. As to conditions: for zone of inhibition at 30 µg/disc: read-out: IZ. The essentials: as §2
In test [7] the test system is Pseudomonas aeruginosa. The test is described as follows: Antibacterial activity against Pseudomonas aeruginosa MTCCB 741 after 18-20 hrs by broth dilution method. The class given is functional. The essentials: as §1
The subject of test [8] is Staphylococcus epidermidis. The test is described as follows: Antibacterial activity against Staphylococcus epidermidis MTCCB 1824 at 30 ug/disc after 48 hrs by disc diffusion method. The class given is functional. As to conditions: for zone of inhibition at 30 µg/disc: read-out: IZ. Put shortly:
as §2

Another test concerns HeLa. The test is described as follows: Cytotoxicity against Hela cells at 30 ug after 48 hrs by MTT assay relative to gentamicin. It counts as functional, Homo sapiens. Put shortly: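 HeLa cells were grown in DMEM with 10% heat-inactivated FBS and penicillin-streptomycin at 37 °C, 5% CO₂, seeded at 8 × 10³ cells/well and allowed 16 h to adhere. They were exposed to compound in serum-free DMEM for 4 h, then kept 48 h in growth medium. MTT was added for 2 h, formazan was dissolved in isopropanol/0.06 M HCl/0.5% SDS, and A540 was read. Viability is % of untreated cells, with gentamicin as comparator.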
Background: Formazan colour is commonly taken as a measure of viable cells.

The subject of test [9] is Aspergillus flavus. The test is described as follows: Antifungal activity against Aspergillus flavus ITCC 5192 by percentage spore germination inhibition method. The class given is functional. Put shortly: (§3)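 Compound serially double-diluted in culture medium in 96-well plates, triplicate wells per concentration. Each well inoculated with spore suspension of about 100 ± 5 spores and incubated at 37 °C for 16 h. Germinated and non-germinated spores counted by inverted microscope. MIC90 is the lowest concentration giving >90% inhibition of spore germination.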

Test [10] has as its system Aspergillus fumigatus. The test is described as follows: Antifungal activity against Aspergillus fumigatus ITCC 4517 by micro-broth dilution method. It counts as functional.
In test [11] the test system is Aspergillus niger. The test is described as follows: Antifungal activity against Aspergillus niger ITCC 5405 by percentage spore germination inhibition method. It counts as functional. The essentials: as §3
Test [12] concerns Aspergillus flavus. The test is described as follows: Antifungal activity against Aspergillus flavus ITCC 5192 by disc diffusion method. The class given is functional. Put shortly:
(§4)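 Agar plates inoculated with Aspergillus spores; sterile 5.0 mm filter-paper discs loaded with test compound over a range of 750–1.46 (unit as printed unclear) and placed on the surface. Incubated at 37 °C; zones read at 24, 48 and 96 h. MIC was taken as the lowest concentration giving an inhibition zone of at least 6.0 mm diameter.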

The subject of test [13] is Aspergillus flavus. The test is described as follows: Antifungal activity against Aspergillus flavus ITCC 5192 by micro-broth dilution method. The class given is functional.
Test [14] relates to Aspergillus fumigatus. The test is described as follows: Antifungal activity against Aspergillus fumigatus ITCC 4517 by disc diffusion method. It counts as functional. The essentials:
as §4

Test [15] has as its system Aspergillus niger. The test is described as follows: Antifungal activity against Aspergillus niger ITCC 5405 by micro-broth dilution method. It counts as functional.
Test [16] concerns Aspergillus niger. The test is described as follows: Antifungal activity against Aspergillus niger ITCC 5405 by disc diffusion method. It counts as functional. The essentials: as §4
The test system of test [17] is Aspergillus fumigatus. The test is described as follows: Antifungal activity against Aspergillus fumigatus ITCC 4517 by percentage spore germination inhibition method. The class given is functional. The essentials: as §3

Converted amounts (≈) assume the structure as drawn. The source made the active and inactive calls. The rule behind the calls is not given here.

In the case of `COc1ccccc1N1CCN(CC#N)CC1`, the MIC in test [1] was determined as 625 µg/mL (≈ 2700 µM); with Escherichia coli [3], 310 µg/mL (≈ 1340 µM); against Staphylococcus aureus [4] it was 625 µg/mL (≈ 2700 µM); against Pseudomonas aeruginosa [7] it was 625 µg/mL (≈ 2700 µM). The zone of inhibition at 30 µg/disc in the test on Escherichia coli [2] amounted to 10 mm; in the test on Pseudomonas aeruginosa [5], 8 mm; with Staphylococcus aureus [6], 9 mm; in test [8] it was 8 mm.

`N#CCN1CCN(c2ccccc2[N+](=O)[O-])CC1`: the result (in [1]; in the test on Staphylococcus aureus [4]; in the test with Pseudomonas aeruginosa [5]; in the test on Staphylococcus aureus [6]; with Pseudomonas aeruginosa [7]; in test [8]) was inactive. Moreover, the Activity in the test on HeLa is recorded as 60%.

Regarding `N#CCCN1CCN(CCC#N)CC1`, the outcome with Aspergillus flavus [9], with Aspergillus fumigatus [10], with Aspergillus niger [11], in the test on Aspergillus flavus [12], in the test with Aspergillus flavus [13] and with Aspergillus fumigatus [14] was inactive. In addition, the result in the test with Aspergillus niger [15] and in the test with Aspergillus niger [16] was inactive. Also, the MIC in test [1] was 625 µg/mL (≈ 3250 µM); against Escherichia coli [3], 625 µg/mL (≈ 3250 µM); with Staphylococcus aureus [4], 310 µg/mL (≈ 1610 µM); in the test on Pseudomonas aeruginosa [7], 156 µg/mL (≈ 813 µM). For the same molecule, the zone of inhibition at 30 µg/disc with Escherichia coli [2] worked out at 10 mm; in the test on Pseudomonas aeruginosa [5], 11 mm; with Staphylococcus aureus [6], 11 mm; in test [8], 9 mm.

Consider `N#CCCN1CCN(CCO)CC1`, for which the result in the test on Aspergillus flavus [9], with Aspergillus fumigatus [10], in the test with Aspergillus niger [11], with Aspergillus flavus [12], in the test with Aspergillus flavus [13] and with Aspergillus fumigatus [17] was inactive. In addition, the outcome in the test with Aspergillus fumigatus [14], with Aspergillus niger [15] and in the test with Aspergillus niger [16] was inactive. The MIC in test [1] was determined as 310 µg/mL (≈ 1690 µM); against Escherichia coli [3], 39.1 µg/mL (≈ 213 µM); with Staphylococcus aureus [4] it was 19.5 µg/mL (≈ 106 µM); with Pseudomonas aeruginosa [7] it was 39.1 µg/mL (≈ 213 µM). For the same molecule, in the test on HeLa, the Activity is 60%. For the same molecule, the zone of inhibition at 30 µg/disc turned out to be 15 mm in the test on Escherichia coli [2], 15 mm in the test with Pseudomonas aeruginosa [5], 18 mm with Staphylococcus aureus [6] and 11 mm in test [8].

`C[C@@H]1[C@H](O)[C@@H](C)/C=C/C=C/C=C/C=C/C=C/C=C/C=C/[C@H](O[C@@H]2O[C@H](C)[C@@H](O)[C@H](N)[C@@H]2O)C[C@@H]2O[C@](O)(C[C@@H](O)C[C@@H](O)[C@H](O)CC[C@@H](O)C[C@@H](O)CC(=O)O[C@H]1C)C[C@H](O)[C@H]2C(=O)O` [AMPHOTERICIN B]: the MIC with Aspergillus flavus [9] is 5 µg/mL (≈ 5.41 µM); with Aspergillus fumigatus [10] it was 5 µg/mL (≈ 5.41 µM); against Aspergillus niger [11], 5 µg/mL (≈ 5.41 µM); in the test on Aspergillus flavus [12] it was 2.5 µg/disc; in the test with Aspergillus flavus [13] it was 5 µg/mL (≈ 5.41 µM); against Aspergillus fumigatus [17], 5 µg/mL (≈ 5.41 µM). Besides, the MIC in the test with Aspergillus fumigatus [14] is 2.5 µg/disc; in the test with Aspergillus niger [15], 5 µg/mL (≈ 5.41 µM); in the test on Aspergillus niger [16], 2.5 µg/disc.

`CN1CCN(CCC#N)CC1`: the result with Aspergillus flavus [9], with Aspergillus fumigatus [10], in the test on Aspergillus niger [11], in the test on Aspergillus flavus [12], with Aspergillus flavus [13] and in the test with Aspergillus fumigatus [17] was inactive. For the same molecule, the outcome in the test with Aspergillus fumigatus [14], in the test with Aspergillus niger [15] and in the test on Aspergillus niger [16] was inactive. Moreover, the MIC in [1] came out at 156 µg/mL (≈ 1020 µM); in the test with Escherichia coli [3] it was 39.1 µg/mL (≈ 255 µM); against Staphylococcus aureus [4] it was 310 µg/mL (≈ 2030 µM); in the test with Pseudomonas aeruginosa [7] it was 19.5 µg/mL (≈ 127 µM). Also, the zone of inhibition at 30 µg/disc in the test on Escherichia coli [2] is 18 mm; in the test with Pseudomonas aeruginosa [5] it was 19 mm; with Staphylococcus aureus [6], 10 mm; in test [8], 11 mm.

Turning to `N#CCN1CCN(Cc2ccccc2)CC1`, the outcome with Aspergillus flavus [9], in the test with Aspergillus fumigatus [10], with Aspergillus niger [11], with Aspergillus flavus [12], in the test on Aspergillus flavus [13] and in the test with Aspergillus niger [15] was inactive. For the same molecule, the result with Aspergillus niger [16] was inactive. Further, the MIC amounted to 310 µg/mL (≈ 1440 µM) in test [1], 625 µg/mL (≈ 2900 µM) against Escherichia coli [3], 19.5 µg/mL (≈ 90.6 µM) against Staphylococcus aureus [4] and 156 µg/mL (≈ 726 µM) in the test on Pseudomonas aeruginosa [7]. In addition, the zone of inhibition at 30 µg/disc with Escherichia coli [2] was determined as 9 mm; in the test on Pseudomonas aeruginosa [5], 13 mm; with Staphylococcus aureus [6] it was 18 mm; in test [8] it was 10 mm.
